pIC50: −log10 of the molar value.
What was measured:
[1] = molecular target: 5-hydroxytryptamine receptor 7 (Homo sapiens, UniProt P34969); test: Displacement of [3H]LSD from human recombinant 5HT7 receptor expressed in CHO cell membrane; format: cell membranes
Outline: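 Membranes incubated with 3 nM [3H]LSD in 0.25 mL 50 mM Tris·HCl pH 7.4, 10 mM MgCl2, 0.5 mM EDTA, 90 min at 27 °C. Filtered on GF/C presoaked in 0.3% PEI and counted. Nonspecific binding with 0.5 uM methiothepin. 7-8 concentrations tested in duplicate, three assays. IC50 from nonlinear regression.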

[2] = molecular target: T1, 5-hydroxytryptamine receptor 1A (Homo sapiens, UniProt P08908); test: Displacement of [3H]8-OH-DPAT from human recombinant 5HT1A receptor expressed in CHOK1 cell membrane; format: cell membranes, CHO-K1
T1 sequence (P08908 whole entry): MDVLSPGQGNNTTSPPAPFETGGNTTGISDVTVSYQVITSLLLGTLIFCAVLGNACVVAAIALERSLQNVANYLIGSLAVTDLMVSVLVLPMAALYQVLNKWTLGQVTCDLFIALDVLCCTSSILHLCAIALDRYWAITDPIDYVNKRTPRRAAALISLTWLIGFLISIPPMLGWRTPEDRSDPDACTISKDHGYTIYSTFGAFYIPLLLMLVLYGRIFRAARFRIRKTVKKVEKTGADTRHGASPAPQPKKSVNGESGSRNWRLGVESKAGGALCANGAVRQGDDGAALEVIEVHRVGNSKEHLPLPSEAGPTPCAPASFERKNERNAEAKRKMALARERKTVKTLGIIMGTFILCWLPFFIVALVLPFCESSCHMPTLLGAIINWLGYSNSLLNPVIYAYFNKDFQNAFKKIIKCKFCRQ
Outline: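 Radioligand 0.5 nM [3H]8-OH-DPAT with receptor membranes in 0.25 mL 50 mM Tris·HCl pH 7.4, 1 mM EDTA, 2.5 mM MgCl2. Incubated 30 min at 37 °C. Stopped by rapid filtration on GF/C filters presoaked in 0.3% polyethylenimine, then scintillation counted. Nonspecific binding defined with methiothepin.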

[3] = molecular target: 5-hydroxytryptamine receptor 2A (Homo sapiens, UniProt P28223); test: Displacement of [3H]ketanserin from human recombinant 5HT2A receptor expressed in CHOK1 cell membrane; format: cell membranes, CHO-K1
Outline: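 Frozen membranes with 1 nM [3H]ketanserin in 50 mM Tris·HCl pH 7.4. Incubated 15 min at 37 °C. Harvested onto GF/C filters presoaked in 0.05% Brij. Nonspecific binding defined with mianserin.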

[4] = molecular target: 5-hydroxytryptamine receptor 6 (Homo sapiens, UniProt P50406); test: Displacement of [3H]LSD from human 5HT6 receptor expressed in HeLa cells; format: cell-based
Outline: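 HeLa-cell membranes with 1.8 nM [3H]LSD in 0.25 mL 50 mM Tris·HCl pH 7.4, 10 mM MgCl2, 0.5 mM EDTA. Incubated 60 min at 37 °C. Terminated by filtration through GF/C filters presoaked in 0.3% polyethylenimine. Methiothepin used for nonspecific binding.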

[5] = molecular target: T2, 5-hydroxytryptamine receptor 2C (Homo sapiens, UniProt P28335); test: Displacement of [3H]mesulergine from human recombinant 5HT2C receptor expressed in CHOK1 cell membrane; format: cell membranes, CHO-K1
T2 sequence (P28335 whole entry): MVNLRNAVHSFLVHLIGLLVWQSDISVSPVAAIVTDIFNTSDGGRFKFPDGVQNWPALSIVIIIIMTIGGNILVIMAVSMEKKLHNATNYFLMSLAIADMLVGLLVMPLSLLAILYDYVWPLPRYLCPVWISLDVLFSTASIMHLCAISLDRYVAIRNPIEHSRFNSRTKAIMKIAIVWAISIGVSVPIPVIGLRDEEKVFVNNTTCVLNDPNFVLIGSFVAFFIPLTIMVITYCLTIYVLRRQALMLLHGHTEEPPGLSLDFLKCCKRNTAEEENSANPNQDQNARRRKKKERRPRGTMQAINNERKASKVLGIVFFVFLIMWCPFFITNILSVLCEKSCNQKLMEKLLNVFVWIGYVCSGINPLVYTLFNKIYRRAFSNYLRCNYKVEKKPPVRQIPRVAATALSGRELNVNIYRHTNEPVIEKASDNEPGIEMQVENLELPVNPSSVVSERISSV
Outline: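 Frozen membranes with 1 nM [3H]mesulergine in 50 mM Tris·HCl pH 7.7 containing 0.1% ascorbic acid and pargyline. Incubated 30 min at 37 °C. Stopped by rapid filtration through GF/C filters presoaked in 1% BSA. Nonspecific binding defined with mianserin.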

5-hydroxytryptamine receptor 6, sequence (P50406 whole entry): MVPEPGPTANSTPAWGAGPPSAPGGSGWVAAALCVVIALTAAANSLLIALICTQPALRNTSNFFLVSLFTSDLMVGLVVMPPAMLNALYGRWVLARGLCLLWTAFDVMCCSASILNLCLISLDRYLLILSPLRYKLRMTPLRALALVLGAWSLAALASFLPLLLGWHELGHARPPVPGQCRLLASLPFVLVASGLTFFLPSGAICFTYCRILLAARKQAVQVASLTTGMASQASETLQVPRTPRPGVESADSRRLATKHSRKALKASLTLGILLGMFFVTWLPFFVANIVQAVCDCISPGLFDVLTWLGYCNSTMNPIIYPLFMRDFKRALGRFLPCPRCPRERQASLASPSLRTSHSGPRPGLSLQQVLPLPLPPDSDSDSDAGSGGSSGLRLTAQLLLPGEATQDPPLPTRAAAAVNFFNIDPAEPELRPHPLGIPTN
5-hydroxytryptamine receptor 2A, sequence (P28223 whole entry): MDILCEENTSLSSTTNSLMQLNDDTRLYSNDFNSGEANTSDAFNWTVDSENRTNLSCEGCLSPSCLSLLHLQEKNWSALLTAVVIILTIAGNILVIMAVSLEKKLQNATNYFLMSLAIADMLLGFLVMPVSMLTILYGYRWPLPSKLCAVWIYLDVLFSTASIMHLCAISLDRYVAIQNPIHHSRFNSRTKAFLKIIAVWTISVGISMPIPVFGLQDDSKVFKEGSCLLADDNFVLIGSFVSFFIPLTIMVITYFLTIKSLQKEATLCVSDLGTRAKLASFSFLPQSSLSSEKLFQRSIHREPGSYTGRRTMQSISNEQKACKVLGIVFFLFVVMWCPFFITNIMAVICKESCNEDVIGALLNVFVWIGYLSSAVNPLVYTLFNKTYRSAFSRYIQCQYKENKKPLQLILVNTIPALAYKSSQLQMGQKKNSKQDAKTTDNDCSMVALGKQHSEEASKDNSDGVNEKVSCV
5-hydroxytryptamine receptor 7, sequence (P34969 whole entry): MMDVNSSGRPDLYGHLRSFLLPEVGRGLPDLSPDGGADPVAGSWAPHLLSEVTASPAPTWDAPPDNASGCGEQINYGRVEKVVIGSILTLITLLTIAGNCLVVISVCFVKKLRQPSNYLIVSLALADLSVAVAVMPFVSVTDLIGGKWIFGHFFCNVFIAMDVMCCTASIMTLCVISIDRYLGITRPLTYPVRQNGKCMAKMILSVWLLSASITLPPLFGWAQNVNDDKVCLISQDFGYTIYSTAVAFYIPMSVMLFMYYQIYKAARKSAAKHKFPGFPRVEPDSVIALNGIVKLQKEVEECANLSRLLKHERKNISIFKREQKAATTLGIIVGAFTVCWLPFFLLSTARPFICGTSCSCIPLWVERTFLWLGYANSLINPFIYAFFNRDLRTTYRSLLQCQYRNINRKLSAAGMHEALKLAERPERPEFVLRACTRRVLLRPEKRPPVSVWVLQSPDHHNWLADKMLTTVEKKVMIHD

| Structure (SMILES) | pIC50 [1] | pIC50 [2] | pIC50 [3] | pIC50 [4] | pIC50 [5] |
| --- | --- | --- | --- | --- | --- |
| COc1ccc(S(=O)(=O)NC(C)CCN2CCN(c3ccc(F)cc3)CC2)cc1 (stereo not given) | 6.43 | – | – | – | – |
| COc1ccc(S(=O)(=O)NCCCN2CCN(c3ccccc3)CC2)cc1 | < 5.00 | – | – | – | – |
| O=S(=O)(NCCCN1CCN(c2ccccc2)CC1)c1ccc2ccccc2c1 | 6.17 | – | – | – | – |
| O=S(=O)(NCCCN1CCN(c2ccc(F)cc2)CC1)c1ccc2ccccc2c1 | 7.28 | – | – | – | – |
| COc1ccc(S(=O)(=O)NCCCN2CCN(C(=O)OCc3ccccc3)CC2)cc1 | < 5.00 | – | – | – | – |
| COc1ccc(S(=O)(=O)NCCCN2CCN(c3ccc(Cl)c(Cl)c3)CC2)cc1 | 6.99 | – | – | – | – |
| COc1ccc(S(=O)(=O)NCCCN2CCN(c3cccc(OC)c3)CC2)cc1 | 6.47 | – | – | – | – |
| COc1ccc(S(=O)(=O)NCCCN2CCN(c3ccc(F)cc3)CC2)cc1 | 7.33 | 7.41 | 7.13 | < 5.00 | 5.31 |
| COc1ccc(S(=O)(=O)NCCCN2CCN(c3ccccc3F)CC2)cc1 | 6.54 | – | – | – | – |
| COc1ccc(S(=O)(=O)NC(C)CCN2CCN(c3ccccc3)CC2)cc1 (stereo not given) | 6.42 | – | – | – | – |
| COc1ccc(S(=O)(=O)NCCCN2CCN(c3ccc(C(F)(F)F)cc3)CC2)cc1 | 6.42 | – | – | – | – |
| COc1ccc(N2CCN(CCCNS(=O)(=O)c3ccc4ccccc4c3)CC2)cc1 | 5.49 | – | – | – | – |
| COc1ccc(S(=O)(=O)NCCCN2CCN(c3ccc(C(C)=O)cc3)CC2)cc1 | < 5.00 | – | – | – | – |
| COc1ccc(S(=O)(=O)NCCCN2CCN(C(=O)c3ccco3)CC2)cc1 | < 5.00 | – | – | – | – |
| COc1cccc(N2CCN(CCCNS(=O)(=O)c3ccc4ccccc4c3)CC2)c1 | 6.65 | – | – | – | – |
| COc1ccc(S(=O)(=O)NCCCN2CCN(c3cccc(C(F)(F)F)c3)CC2)cc1 | 7.05 | 7.36 | 6.45 | 5.55 | 7.24 |
| O=S(=O)(NCCCN1CCN(c2ccc(C(F)(F)F)cc2)CC1)c1ccc2ccccc2c1 | 6.25 | – | – | – | – |
| COc1ccccc1N1CCN(CCCNS(=O)(=O)c2ccc3ccccc3c2)CC1 | 7.70 | 8.34 | 7.07 | 5.58 | 6.62 |
| COc1ccc(S(=O)(=O)NCCCN2CCN(c3ccccc3OC)CC2)cc1 | – | 6.57 | 5.29 | < 5.00 | 5.01 |
| O=S(=O)(NCCCN1CCN(c2ccccc2F)CC1)c1ccc2ccccc2c1 | 6.85 | – | – | – | – |
| O=S(=O)(NCCCN1CCN(Cc2ccccc2)CC1)c1ccc2ccccc2c1 | 6.32 | – | – | – | – |
| COc1ccc(N2CCN(CCCNS(=O)(=O)c3ccc(OC)cc3)CC2)cc1 | 5.03 | – | – | – | – |
| O=S(=O)(NCCCN1CCN(c2ccc(Cl)c(Cl)c2)CC1)c1ccc2ccccc2c1 | 6.91 | 6.67 | 7.72 | 6.11 | 6.67 |
| COc1ccc(S(=O)(=O)NC(C)CCN2CCN(c3ccccc3OC)CC2)cc1 (stereo not given) | 6.24 | – | – | – | – |
| O=S(=O)(NCCCN1CCN(c2cccc(C(F)(F)F)c2)CC1)c1ccc2ccccc2c1 | 7.92 | 7.54 | 7.02 | 5.71 | 7.04 |
| COc1ccc(S(=O)(=O)NCCCN2CCN(c3ccc([N+](=O)[O-])cc3)CC2)cc1 | < 5.00 | – | – | – | – |
| COc1ccc(S(=O)(=O)NC(C)CCN2CCN(c3cccc(C(F)(F)F)c3)CC2)cc1 (stereo not given) | 6.97 | 7.41 | 5.74 | 5.16 | 5.87 |
| O=S(=O)(NCCCN1CCN(Cc2ccccc2)CC1)c1ccccc1 | 6.02 | – | – | – | – |
